ChEMBL document CHEMBL3112519, “Degrasyn-like symmetrical compounds: possible therapeutic agents for multiple myeloma (MM-I)” (Bioorg Med Chem, 2014)
Activity calls are given as the source filed them. No cut-off for these calls is given here.

Key:
[1] = Cytotoxicity against human MM1S cells after 72 hrs by MTT assay; format: functional, cell-based; settings: MM1.S
Method in brief: (§1)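 Cells were grown in RPMI 1640 with 10% heat-inactivated FBS and 2 mM glutamine. Non-adherent cells were seeded at 20,000 per well and adherent cells at 5,000. Compounds were serially diluted in medium from a final top concentration of 10 μM (DMSO ≤0.1%), with vehicle controls, and incubated at 37 °C for 72 h. MTT was added for 2 h, then SDS/DMF lysis (pH 4.7) for 6 h, and OD570 was read. IC50 was taken from the concentration range.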

[2] = Cytotoxicity against human MM1S cells at 10 uM after 72 hrs by MTT assay; format: functional; settings: MM1.S
Method in brief: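 MM1.S cells were grown in RPMI 1640 with 10% heat-inactivated FBS and 2 mM glutamine and plated at 20,000 cells per well. They were exposed to a single 10 μM final concentration (DMSO ≤0.1%) or vehicle for 72 h at 37 °C. MTT was added for 2 h, followed by SDS/DMF lysis for 6 h and OD570 reading. Percent growth inhibition was calculated against vehicle.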

[3] = target: Mast/stem cell growth factor receptor Kit (Homo sapiens) (UniProt P10721); assay: Inhibition of human c-kit kinase at 10000 nM
Mast/stem cell growth factor receptor Kit (Homo sapiens), sequence (P10721 whole entry): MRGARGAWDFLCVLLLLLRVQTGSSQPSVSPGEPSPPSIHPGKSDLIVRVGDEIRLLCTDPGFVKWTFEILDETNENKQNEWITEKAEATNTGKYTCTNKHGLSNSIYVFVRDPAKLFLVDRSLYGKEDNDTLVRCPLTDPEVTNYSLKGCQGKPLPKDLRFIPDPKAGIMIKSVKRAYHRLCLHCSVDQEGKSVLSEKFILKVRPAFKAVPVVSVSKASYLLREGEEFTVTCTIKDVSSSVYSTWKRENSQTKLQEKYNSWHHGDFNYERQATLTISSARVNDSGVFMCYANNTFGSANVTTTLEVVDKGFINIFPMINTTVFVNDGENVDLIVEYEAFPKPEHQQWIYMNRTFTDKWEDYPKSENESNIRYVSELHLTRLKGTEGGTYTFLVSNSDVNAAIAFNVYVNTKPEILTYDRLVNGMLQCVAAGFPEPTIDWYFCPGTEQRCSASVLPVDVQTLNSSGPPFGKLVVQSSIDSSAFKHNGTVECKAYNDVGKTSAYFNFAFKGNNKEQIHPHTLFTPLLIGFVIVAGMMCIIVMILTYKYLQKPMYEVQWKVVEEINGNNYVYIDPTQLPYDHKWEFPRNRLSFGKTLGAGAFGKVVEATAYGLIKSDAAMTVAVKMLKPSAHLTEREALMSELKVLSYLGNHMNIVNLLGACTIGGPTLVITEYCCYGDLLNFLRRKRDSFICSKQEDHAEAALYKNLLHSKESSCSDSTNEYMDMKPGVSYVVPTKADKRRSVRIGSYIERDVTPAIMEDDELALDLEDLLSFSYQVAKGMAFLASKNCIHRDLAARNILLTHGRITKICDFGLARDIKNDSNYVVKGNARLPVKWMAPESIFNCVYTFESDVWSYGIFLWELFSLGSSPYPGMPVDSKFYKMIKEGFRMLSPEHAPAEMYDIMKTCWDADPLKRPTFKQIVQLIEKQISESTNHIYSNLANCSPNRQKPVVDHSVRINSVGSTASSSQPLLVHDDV

[4] = target: Tyrosine-protein kinase JAK2 (Homo sapiens) (UniProt O60674); assay: Inhibition of human JAK2 kinase at 10000 nM
Tyrosine-protein kinase JAK2 (Homo sapiens), sequence (O60674 whole entry): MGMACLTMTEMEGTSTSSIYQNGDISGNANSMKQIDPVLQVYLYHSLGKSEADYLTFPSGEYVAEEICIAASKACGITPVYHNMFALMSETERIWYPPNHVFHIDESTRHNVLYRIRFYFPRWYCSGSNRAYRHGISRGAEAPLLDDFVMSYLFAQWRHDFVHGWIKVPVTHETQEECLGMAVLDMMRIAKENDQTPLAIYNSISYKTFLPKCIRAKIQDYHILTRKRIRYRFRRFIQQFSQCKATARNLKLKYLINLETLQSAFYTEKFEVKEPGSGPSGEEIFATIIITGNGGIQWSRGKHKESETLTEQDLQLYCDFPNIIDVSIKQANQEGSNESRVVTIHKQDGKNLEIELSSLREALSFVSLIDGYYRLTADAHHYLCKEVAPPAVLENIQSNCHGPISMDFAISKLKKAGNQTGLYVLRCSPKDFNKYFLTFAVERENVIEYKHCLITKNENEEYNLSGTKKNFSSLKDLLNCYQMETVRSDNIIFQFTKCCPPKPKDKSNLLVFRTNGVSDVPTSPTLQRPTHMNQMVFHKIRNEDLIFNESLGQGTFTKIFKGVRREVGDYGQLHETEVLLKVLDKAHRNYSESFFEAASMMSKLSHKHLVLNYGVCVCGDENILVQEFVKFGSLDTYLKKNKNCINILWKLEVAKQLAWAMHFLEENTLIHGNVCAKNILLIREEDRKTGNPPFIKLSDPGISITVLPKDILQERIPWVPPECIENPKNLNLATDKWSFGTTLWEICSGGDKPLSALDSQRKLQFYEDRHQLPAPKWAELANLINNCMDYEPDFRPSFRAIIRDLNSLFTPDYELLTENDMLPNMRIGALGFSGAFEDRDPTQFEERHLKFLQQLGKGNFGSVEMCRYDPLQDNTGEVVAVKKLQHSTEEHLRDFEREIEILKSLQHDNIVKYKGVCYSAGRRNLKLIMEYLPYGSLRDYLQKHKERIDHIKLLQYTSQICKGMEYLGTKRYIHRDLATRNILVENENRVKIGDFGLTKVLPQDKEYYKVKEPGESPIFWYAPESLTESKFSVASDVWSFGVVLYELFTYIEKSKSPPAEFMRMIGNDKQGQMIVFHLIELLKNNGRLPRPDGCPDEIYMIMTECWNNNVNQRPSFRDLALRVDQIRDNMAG

[5] = Cytotoxicity against human Mino cells after 72 hrs by MTT assay; format: functional, cell-based; method in brief: as §1
[6] = test system: K562; assay: Cytotoxicity against human K562 cells after 72 hrs by MTT assay; format: functional, cell-based; settings: K562, 72 h; method in brief: as §1
[7] = organism: Homo sapiens; assay: Inhibition of human Bcr-Abl kinase at 10000 nM
[8] = test system: A-375; assay: Cytotoxicity against human A375 cells after 72 hrs by MTT assay; format: functional, cell-based; settings: A-375, 72 h; method in brief: as §1
[9] = target: T1, Ubiquitin carboxyl-terminal hydrolase 9X (Homo sapiens, UniProt Q93008); assay: Inhibition of Usp9x in human Z138 cells using HA-Ub vinyl-sulfone as substrate at 1.25 to 5 uM after 4 hrs by immunoblotting analysis; format: cell-based
T1 sequence (Q93008 whole entry, the tested form may be a part): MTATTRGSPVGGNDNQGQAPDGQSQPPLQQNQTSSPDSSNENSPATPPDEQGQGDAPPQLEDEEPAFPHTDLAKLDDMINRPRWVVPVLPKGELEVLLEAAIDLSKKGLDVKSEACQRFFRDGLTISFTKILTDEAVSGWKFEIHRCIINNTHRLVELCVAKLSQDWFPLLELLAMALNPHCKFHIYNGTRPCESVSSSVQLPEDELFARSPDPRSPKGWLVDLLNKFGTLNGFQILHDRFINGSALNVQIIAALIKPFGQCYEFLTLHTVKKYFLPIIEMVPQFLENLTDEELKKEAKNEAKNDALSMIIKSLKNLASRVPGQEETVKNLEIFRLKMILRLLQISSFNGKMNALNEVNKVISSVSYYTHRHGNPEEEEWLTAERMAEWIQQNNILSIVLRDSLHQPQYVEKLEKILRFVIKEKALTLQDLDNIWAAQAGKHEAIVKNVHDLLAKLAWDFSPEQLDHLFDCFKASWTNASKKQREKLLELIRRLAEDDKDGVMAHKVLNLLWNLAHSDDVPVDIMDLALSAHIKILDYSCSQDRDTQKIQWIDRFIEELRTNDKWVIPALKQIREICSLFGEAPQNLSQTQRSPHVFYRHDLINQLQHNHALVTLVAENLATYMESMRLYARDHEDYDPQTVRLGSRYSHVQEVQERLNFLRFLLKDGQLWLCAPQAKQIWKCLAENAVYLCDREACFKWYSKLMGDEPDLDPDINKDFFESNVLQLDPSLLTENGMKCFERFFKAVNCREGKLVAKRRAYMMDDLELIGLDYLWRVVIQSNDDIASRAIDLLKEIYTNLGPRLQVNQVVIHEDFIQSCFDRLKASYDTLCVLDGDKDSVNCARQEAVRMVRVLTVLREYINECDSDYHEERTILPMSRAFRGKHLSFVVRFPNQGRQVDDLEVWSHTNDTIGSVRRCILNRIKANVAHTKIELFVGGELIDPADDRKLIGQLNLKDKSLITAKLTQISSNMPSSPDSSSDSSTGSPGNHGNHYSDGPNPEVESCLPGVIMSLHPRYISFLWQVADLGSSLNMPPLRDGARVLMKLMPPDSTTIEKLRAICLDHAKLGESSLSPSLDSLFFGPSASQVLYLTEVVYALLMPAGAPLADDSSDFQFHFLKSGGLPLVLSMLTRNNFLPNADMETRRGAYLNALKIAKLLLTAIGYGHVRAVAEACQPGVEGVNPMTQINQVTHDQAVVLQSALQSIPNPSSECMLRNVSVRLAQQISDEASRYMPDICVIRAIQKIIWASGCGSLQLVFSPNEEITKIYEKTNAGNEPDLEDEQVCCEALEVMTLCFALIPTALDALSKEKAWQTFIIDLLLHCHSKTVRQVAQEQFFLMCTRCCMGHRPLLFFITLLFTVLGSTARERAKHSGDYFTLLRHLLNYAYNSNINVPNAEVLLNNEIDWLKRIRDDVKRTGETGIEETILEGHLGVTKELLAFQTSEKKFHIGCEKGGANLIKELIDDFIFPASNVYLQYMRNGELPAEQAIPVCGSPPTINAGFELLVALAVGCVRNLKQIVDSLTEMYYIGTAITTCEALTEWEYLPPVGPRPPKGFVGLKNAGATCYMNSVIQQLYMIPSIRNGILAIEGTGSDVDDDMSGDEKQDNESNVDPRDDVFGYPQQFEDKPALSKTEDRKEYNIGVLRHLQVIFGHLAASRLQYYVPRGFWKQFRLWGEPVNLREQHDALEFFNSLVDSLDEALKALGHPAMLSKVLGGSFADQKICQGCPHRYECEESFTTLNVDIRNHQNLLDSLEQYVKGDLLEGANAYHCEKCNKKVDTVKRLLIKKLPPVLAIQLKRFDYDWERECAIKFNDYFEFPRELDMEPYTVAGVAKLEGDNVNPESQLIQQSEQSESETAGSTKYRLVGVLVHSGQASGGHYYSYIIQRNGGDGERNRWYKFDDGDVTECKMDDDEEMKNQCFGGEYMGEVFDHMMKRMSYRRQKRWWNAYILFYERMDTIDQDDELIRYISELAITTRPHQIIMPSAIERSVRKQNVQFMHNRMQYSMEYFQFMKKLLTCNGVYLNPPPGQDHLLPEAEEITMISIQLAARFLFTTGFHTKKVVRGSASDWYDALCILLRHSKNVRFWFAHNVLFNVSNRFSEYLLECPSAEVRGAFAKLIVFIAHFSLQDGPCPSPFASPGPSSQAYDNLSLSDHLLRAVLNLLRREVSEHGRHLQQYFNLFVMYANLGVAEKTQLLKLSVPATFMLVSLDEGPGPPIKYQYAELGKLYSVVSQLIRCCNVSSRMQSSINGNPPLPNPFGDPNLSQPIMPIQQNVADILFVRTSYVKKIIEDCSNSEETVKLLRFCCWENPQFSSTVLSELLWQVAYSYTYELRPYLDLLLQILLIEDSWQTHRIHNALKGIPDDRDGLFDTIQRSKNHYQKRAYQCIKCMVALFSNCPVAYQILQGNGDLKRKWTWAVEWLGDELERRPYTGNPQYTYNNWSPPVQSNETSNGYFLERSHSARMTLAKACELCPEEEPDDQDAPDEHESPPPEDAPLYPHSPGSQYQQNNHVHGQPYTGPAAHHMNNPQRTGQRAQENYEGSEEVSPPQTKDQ

[10] = target: T1, Ubiquitin carboxyl-terminal hydrolase 9X; assay: Inhibition of human recombinant N-terminal His6-Smt3-fusion-tagged Usp9x catalytic domain expressed in Escherichia coli using Ub-AMC as substrate incubated for 30 mins prior to substrate addition by fluorescence assay

N#C/C(=C\c1cccc(/C=C(\C#N)C(=O)N[C@@H](Cc2ccccc2)c2ccccc2)c1)C(=O)N[C@@H](Cc1ccccc1)c1ccccc1 gave an IC50 [1] of 620 nM.

Work on C[C@H](NC(=O)/C(C#N)=C/c1cccs1)c1ccccc1 yielded an inhibition at 10 µM [2] of 14%.

In the case of CC[C@H](NC(=O)/C(C#N)=C/c1cccc(/C=C(\C#N)C(=O)N[C@@H](CC)c2ccccc2)c1)c1ccccc1, the IC50 [1] is reported as 800 nM.

With N#C/C(=C/c1cccc(Br)n1)C(=O)NCc1cccc(CNC(=O)/C(C#N)=C\c2cccc(Br)n2)c1 the inhibition [3] was “inactive”, the inhibition [4] was “inactive” and the IC50 [1] was 240 nM. The IC50 [5] was 200 nM, the IC50 [6] was 400 nM and the inhibition [7] was “inactive”. For the same compound, the IC50 [8] was 600 nM.

In the case of C[C@H](NC(=O)/C(C#N)=C/c1cc(/C=C(\C#N)C(=O)N[C@@H](C)c2ccccc2)cc(/C=C(\C#N)C(=O)N[C@@H](C)c2ccccc2)c1)c1ccccc1, the IC50 [1] is reported as 700 nM.

Compound N#C/C(=C/c1cnc[nH]1)C(=O)NCc1cccc(CNC(=O)/C(C#N)=C\c2cnc[nH]2)c1 has an IC50 [1] of over 5000 nM.

In the case of N#C/C(=C\c1cccc(/C=C(\C#N)C(=O)N[C@@H](CO)c2ccccc2)c1)C(=O)N[C@@H](CO)c1ccccc1, the IC50 [1] is reported as over 2000 nM.

C[C@H](NC(=O)/C(C#N)=C/c1cccc(/C=C(\C#N)C(=O)N[C@@H](C)c2ccccc2)n1)c1ccccc1 gave an IC50 [1] of 1280 nM.

Compound Cc1ccc(Cl)c(C=C(C#N)C(=O)NCc2cccc(CNC(=O)C(C#N)=Cc3c(Cl)ccc(C)c3F)c2)c1F has an IC50 [1] of 600 nM.

For C[C@H](NC(=O)/C(C#N)=C/c1cccc(/C=C(\C#N)C(=O)N[C@@H](C)c2ccccc2)c1)c1ccccc1, the inhibition at 10 µM [2] was 100%, the IC50 [1] was 400 nM and the IC50 [5] was 400 nM. It also gave an IC50 [6] of 600 nM and an IC50 [8] of 800 nM.

CCCCOc1ccc(/C=C(\C#N)C(=O)N[C@@H](C)c2ccccc2)cc1 showed an inhibition at 10 µM [2] of 31%.

N#C/C(=C/c1ccc([N+](=O)[O-])c(O)c1)C(=O)NCc1cccc(CNC(=O)/C(C#N)=C\c2ccc([N+](=O)[O-])c(O)c2)c1 showed an IC50 [1] of 700 nM.

For C[C@H](NC(=O)/C(C#N)=C/c1ccc(/C=C(\C#N)C(=O)N[C@@H](C)c2ccccc2Cl)cc1)c1ccccc1Cl, the IC50 [1] was over 5000 nM.

C[C@H](NC(=O)/C(C#N)=C/c1ccc(/C=C(\C#N)C(=O)N[C@@H](C)c2ccccc2)cc1)c1ccccc1 showed an IC50 [1] of over 5000 nM.

Compound COc1ccc([C@H](C)NC(=O)/C(C#N)=C/c2cccc(/C=C(\C#N)C(=O)N[C@@H](C)c3ccc(OC)cc3)c2)cc1 has an IC50 [1] of 1000 nM.

Compound N#C/C(=C\C=C\c1ccc(O)c(O)c1)C(=O)NCc1cccc(CNC(=O)/C(C#N)=C/C=C/c2ccc(O)c(O)c2)c1 has an IC50 [1] of over 5000 nM.

In the case of COc1ccc(C(CC2CC2)NC(=O)/C(C#N)=C/c2cccc(/C=C(\C#N)C(=O)NC(CC3CC3)c3ccc(OC)cc3)c2)cc1 (racemic), the IC50 [1] is reported as 1200 nM.

In the case of C[C@H](NC(=O)/C(C#N)=C/c1ccc(-c2ccccc2)cc1)c1ccccc1, the inhibition at 10 µM [2] is reported as 49%.

With N#C/C(=C/c1ccc(-c2cccs2)s1)C(=O)NCc1cccc(CNC(=O)/C(C#N)=C\c2ccc(-c3cccs3)s2)c1 the IC50 [1] was over 5000 nM.

CCCCCCOc1ccc(/C=C(/C#N)C(=O)NCc2cccc(CNC(=O)/C(C#N)=C\c3ccc(OCCCCCC)cc3)c2)cc1 gave an IC50 [1] of 5000 nM.

Compound COc1ccc(/C=C(/C#N)C(=O)NCc2cccc(CNC(=O)/C(C#N)=C\c3ccc(OC)c(OC)c3)c2)cc1OC has an IC50 [1] of 2000 nM.

N#C/C(=C/c1ccc(N2CCCCC2)cc1)C(=O)NCc1cccc(CNC(=O)/C(C#N)=C\c2ccc(N3CCCCC3)cc2)c1 showed an IC50 [1] of over 5000 nM.

Compound C[C@H](NC(=O)/C(C#N)=C/c1ccc(C(F)(F)F)cc1)c1ccccc1 has an inhibition at 10 µM [2] of 63%.

N#C/C(=C\c1ccccc1)C(=O)N1CCC(C(c2ccccc2)c2ccccc2)CC1 showed an inhibition at 10 µM [2] of 14%.

With N#C/C(=C\c1ccc(/C=C(\C#N)C(=O)N[C@@H](CO)c2ccccc2)cc1)C(=O)N[C@@H](CO)c1ccccc1 the IC50 [1] was 2000 nM.

N#C/C(=C/c1ccc(O)c(Br)c1)C(=O)NCc1cccc(CNC(=O)/C(C#N)=C\c2ccc(O)c(Br)c2)c1 showed an IC50 [1] of over 10000 nM.

For CCC[C@H](NC(=O)/C(C#N)=C/c1cccc(/C=C(\C#N)C(=O)N[C@@H](CCC)c2ccccc2)c1)c1ccccc1, the IC50 [1] was 600 nM.

With N#C/C(=C/c1csc2ccccc12)C(=O)NCc1cccc(CNC(=O)/C(C#N)=C\c2csc3ccccc23)c1 the IC50 [1] was over 5000 nM.

Compound C[C@H](NC(=O)/C(C#N)=C/c1cccnc1)c1ccccc1 has an inhibition at 10 µM [2] of 44%.

For COc1cccc(/C=C(/C#N)C(=O)NCc2cccc(CNC(=O)/C(C#N)=C\c3cccc(OC)n3)c2)n1, the IC50 [1] was over 5000 nM.

Work on CCC[C@H](NC(=O)/C(C#N)=C/c1cccc(/C=C(\C#N)C(=O)N[C@@H](CCC)c2ccccc2)n1)c1ccccc1 yielded an IC50 [1] of 1200 nM.

Work on N#C/C(=C/c1cc(-c2ccccc2)cs1)C(=O)NCc1cccc(CNC(=O)/C(C#N)=C\c2cc(-c3ccccc3)cs2)c1 yielded an IC50 [1] of over 5000 nM.

In the case of N#C/C(=C/c1c[nH]c2ccccc12)C(=O)NCc1cccc(CNC(=O)/C(C#N)=C\c2c[nH]c3ccccc23)c1, the IC50 [1] is reported as over 5000 nM.

Compound N#C/C(=C\c1cccc(/C=C(\C#N)C(=O)N[C@@H](CO)c2ccccc2)n1)C(=O)N[C@@H](CO)c1ccccc1 has an IC50 [1] of over 2000 nM.

N#C/C(=C/c1cc(Cl)c(Cl)cn1)C(=O)NCc1cccc(CNC(=O)/C(C#N)=C\c2cc(Cl)c(Cl)cn2)c1 showed an IC50 [1] of 1250 nM.

With CCC[C@H](NC(=O)/C(C#N)=C/c1cccc(Br)n1)c1ccccc1 the inhibition at 10 µM [2] was 97%, the inhibition [9] was “Active” and the IC50 [10] was 5900 nM. The IC50 [1] was 1200 nM, the IC50 [5] was 800 nM and the IC50 [6] was 2400 nM. It also gave an IC50 [8] of 1700 nM.

With CC(C)c1ccc(/C=C(\C#N)C(=O)NCc2ccc(Cl)cc2)cc1 the inhibition at 10 µM [2] was 21%.

N#C/C(=C/c1ccc2[nH]ccc2c1)C(=O)NCc1cccc(CNC(=O)/C(C#N)=C\c2ccc3[nH]ccc3c2)c1 gave an IC50 [1] of over 5000 nM.

Work on COC(=O)c1ccc(/C=C(\C#N)C(=O)N[C@@H](C)c2ccccc2)cc1 yielded an inhibition at 10 µM [2] of 67%.
